ChEMBL document CHEMBL5058577, “EUbOPEN Chemogenomics Library 2 (Multiplex)” (2022)

System: U2OS
Assay: Multiplex assay against U2OS
Type: toxicity, cell-based
Settings: human
Method in brief: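 Cells were classed with CellPathfinder machine-learning gating, first as Hoechst high-intensity objects or normal cells, then (normal cells) as healthy, pyknosed or fragmented nuclei, and finally (pyknosed cells) as mitotic or apoptotic. Staining of live cells at seeding used Hoechst33342, BioTracker Green Microtubule Cytoskeleton Dye, MitoTracker Red and Annexin V Alexa Fluor 680, with imaging on a CQ1 microscope at 37°C and 5% CO2 after compound addition. Tubulin, mitochondrial-mass and membrane-permeability phenotypes are per cents of healthy-nucleus cells.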

[1] = 12 h, 1 µM, compound concentration 1 uM, replicate 1
[2] = 12 h, 1 µM, compound concentration 1 uM, replicate 2
[3] = 12 h, 10 µM, compound concentration 10 uM, replicate 1
[4] = 12 h, 10 µM, compound concentration 10 uM, replicate 2
[5] = 24 h, 1 µM, compound concentration 1 uM, replicate 1
[6] = 24 h, 1 µM, compound concentration 1 uM, replicate 2
[7] = 24 h, 10 µM, compound concentration 10 uM, replicate 1
[8] = 24 h, 10 µM, compound concentration 10 uM, replicate 2
[9] = 48 h, 1 µM, compound concentration 1 uM, replicate 1
[10] = 48 h, 1 µM, compound concentration 1 uM, replicate 2
[11] = 48 h, 10 µM, compound concentration 10 uM, replicate 1
[12] = 48 h, 10 µM, compound concentration 10 uM, replicate 2

SMILES: COc1cc(NC(=O)CCN2CCC(OC(=O)Nc3ccccc3-c3ccccc3)CC2)c(Cl)cc1CNC[C@H](O)c1ccc(O)c2[nH]c(=O)ccc12 [BATEFENTEROL]
- Population Apoptotic (%) [1]: 68%
- Population Fragmented Nuclei (%) [1]: 29%
- Population Healthy Nuclei (%) [1]: 49%
- Population Hoechst High Intensity Objects (%) [1]: 4%
- Population Membrane Permeable-Phenotype (%) [1]: 5%
- Population Mitochondria Different-Phenotype (%) [1]: 5%
- Population Mitotic Cells (%) [1]: 31%
- Population Normal (%) [1]: 95%
- Population Pyknosed Nuclei (%) [1]: 21%
- Population Tubulin-Different-Phenotype (%) [1]: 4%
- Total Cell Count [1]: 159
- Population Apoptotic (%) [2]: 85%
- Population Fragmented Nuclei (%) [2]: 14%
- Population Healthy Nuclei (%) [2]: 78%
- Population Hoechst High Intensity Objects (%) [2]: 1%
- Population Membrane Permeable-Phenotype (%) [2]: 9%
- Population Mitochondria Different-Phenotype (%) [2]: 6%
- Population Mitotic Cells (%) [2]: 14%
- Population Normal (%) [2]: 98%
- Population Pyknosed Nuclei (%) [2]: 7%
- Population Tubulin-Different-Phenotype (%) [2]: 7%
- Total Cell Count [2]: 98
- Population Apoptotic (%) [3]: 72%
- Population Fragmented Nuclei (%) [3]: 37%
- Population Healthy Nuclei (%) [3]: 44%
- Population Hoechst High Intensity Objects (%) [3]: 6%
- Population Membrane Permeable-Phenotype (%) [3]: 60%
- Population Mitochondria Different-Phenotype (%) [3]: 67%
- Population Mitotic Cells (%) [3]: 27%
- Population Normal (%) [3]: 93%
- Population Pyknosed Nuclei (%) [3]: 18%
- Population Tubulin-Different-Phenotype (%) [3]: 75%
- Total Cell Count [3]: 196
- Population Apoptotic (%) [4]: 88%
- Population Fragmented Nuclei (%) [4]: 18%
- Population Healthy Nuclei (%) [4]: 59%
- Population Hoechst High Intensity Objects (%) [4]: 7%
- Population Membrane Permeable-Phenotype (%) [4]: 57%
- Population Mitochondria Different-Phenotype (%) [4]: 95%
- Population Mitotic Cells (%) [4]: 11%
- Population Normal (%) [4]: 92%
- Population Pyknosed Nuclei (%) [4]: 22%
- Population Tubulin-Different-Phenotype (%) [4]: 97%
- Total Cell Count [4]: 82
- Population Apoptotic (%) [5]: 74%
- Population Fragmented Nuclei (%) [5]: 27%
- Population Healthy Nuclei (%) [5]: 55%
- Population Hoechst High Intensity Objects (%) [5]: 2%
- Population Membrane Permeable-Phenotype (%) [5]: 9%
- Population Mitochondria Different-Phenotype (%) [5]: 9%
- Population Mitotic Cells (%) [5]: 25%
- Population Normal (%) [5]: 97%
- Population Pyknosed Nuclei (%) [5]: 17%
- Population Tubulin-Different-Phenotype (%) [5]: 5%
- Total Cell Count [5]: 182
- Population Apoptotic (%) [6]: 100%
- Population Fragmented Nuclei (%) [6]: 12%
- Population Healthy Nuclei (%) [6]: 75%
- Population Hoechst High Intensity Objects (%) [6]: 1%
- Population Membrane Permeable-Phenotype (%) [6]: 5%
- Population Mitochondria Different-Phenotype (%) [6]: 6%
- Population Mitotic Cells (%) [6]: 0%
- Population Normal (%) [6]: 98%
- Population Pyknosed Nuclei (%) [6]: 11%
- Population Tubulin-Different-Phenotype (%) [6]: 2%
- Total Cell Count [6]: 103
- Population Apoptotic (%) [7]: 79%
- Population Fragmented Nuclei (%) [7]: 38%
- Population Healthy Nuclei (%) [7]: 38%
- Population Hoechst High Intensity Objects (%) [7]: 4%
- Population Membrane Permeable-Phenotype (%) [7]: 32%
- Population Mitochondria Different-Phenotype (%) [7]: 59%
- Population Mitotic Cells (%) [7]: 20%
- Population Normal (%) [7]: 95%
- Population Pyknosed Nuclei (%) [7]: 22%
- Population Tubulin-Different-Phenotype (%) [7]: 44%
- Total Cell Count [7]: 199
- Population Apoptotic (%) [8]: 73%
- Population Fragmented Nuclei (%) [8]: 29%
- Population Healthy Nuclei (%) [8]: 42%
- Population Hoechst High Intensity Objects (%) [8]: 9%
- Population Membrane Permeable-Phenotype (%) [8]: 52%
- Population Mitochondria Different-Phenotype (%) [8]: 91%
- Population Mitotic Cells (%) [8]: 26%
- Population Normal (%) [8]: 90%
- Population Pyknosed Nuclei (%) [8]: 27%
- Population Tubulin-Different-Phenotype (%) [8]: 91%
- Total Cell Count [8]: 93
- Population Apoptotic (%) [9]: 82%
- Population Fragmented Nuclei (%) [9]: 26%
- Population Healthy Nuclei (%) [9]: 54%
- Population Hoechst High Intensity Objects (%) [9]: 3%
- Population Membrane Permeable-Phenotype (%) [9]: 3%
- Population Mitochondria Different-Phenotype (%) [9]: 5%
- Population Mitotic Cells (%) [9]: 17%
- Population Normal (%) [9]: 96%
- Population Pyknosed Nuclei (%) [9]: 19%
- Population Tubulin-Different-Phenotype (%) [9]: 3%
- Total Cell Count [9]: 242
- Population Apoptotic (%) [10]: 85%
- Population Fragmented Nuclei (%) [10]: 17%
- Population Healthy Nuclei (%) [10]: 64%
- Population Hoechst High Intensity Objects (%) [10]: 4%
- Population Mitochondria Different-Phenotype (%) [10]: 1%
- Population Mitotic Cells (%) [10]: 14%
- Population Normal (%) [10]: 95%
- Population Pyknosed Nuclei (%) [10]: 17%
- Population Tubulin-Different-Phenotype (%) [10]: 1%
- Total Cell Count [10]: 123
- Population Apoptotic (%) [11]: 92%
- Population Fragmented Nuclei (%) [11]: 41%
- Population Healthy Nuclei (%) [11]: 39%
- Population Hoechst High Intensity Objects (%) [11]: 6%
- Population Membrane Permeable-Phenotype (%) [11]: 31%
- Population Mitochondria Different-Phenotype (%) [11]: 43%
- Population Mitotic Cells (%) [11]: 7%
- Population Normal (%) [11]: 93%
- Population Pyknosed Nuclei (%) [11]: 18%
- Population Tubulin-Different-Phenotype (%) [11]: 23%
- Total Cell Count [11]: 221
- Population Apoptotic (%) [12]: 94%
- Population Fragmented Nuclei (%) [12]: 29%
- Population Healthy Nuclei (%) [12]: 32%
- Population Hoechst High Intensity Objects (%) [12]: 10%
- Population Membrane Permeable-Phenotype (%) [12]: 38%
- Population Mitochondria Different-Phenotype (%) [12]: 70%
- Population Mitotic Cells (%) [12]: 5%
- Population Normal (%) [12]: 89%
- Population Pyknosed Nuclei (%) [12]: 37%
- Population Tubulin-Different-Phenotype (%) [12]: 48%
- Total Cell Count [12]: 105
